# MT1-MMP act inh – blocks activation of human MT1-MMP. actives 0.061% (n = 360,000). P50281. GFP/RFP ratio change, % at 20 µM. HT1080 RFP-PRO-GFP cells, GFP/RFP ratio fluorescence, overnight; percent of plate control window, DMSO zero;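 active = GFP/RFP ratio change of at least 30% with cell ATP level not reduced by more than half and red fluorescence within 50% of control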
#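 Assay system: RFP-PRO-GFP reporter HT1080 cells; read-out basis: GFP/RFP fluorescence ratio; benchmarks: DMSO wells and RFP-L50D-GFP cells; doses: 20 µM single dose, 1% DMSO; schedule: overnight cell settling, then overnight compound exposure, 37 °C, 5% CO2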
# MIN6 prolif – inducers of beta-cell replication in MIN6 cells | actives 0.29% (n = 330,000) | MIN6 cells proliferation, ATPlite luminescence, 48 h; cells starved in 0.2% serum; 100% = growth in 10% serum | proliferation, % at 10 µM | AID 2380;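 active = compounds whose signal lies at least 3.5 SD above the mean of all wells on their plate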;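 note: 0% = DMSO-treated cells in low-serum medium and 100% = 10% serum control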
# Myeloid diff MLP – promotes myeloid progenitor differentiation. ER-HoxA9 myeloid progenitors, lysozyme-GFP differentiation, flow cytometry. calls only at 10 µM. actives 1% (n = 360,000). AID 624256;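 active = normalized GFP-positive differentiation at or above the plate's own cutoff, the solvent-only control mean plus 3 SD; inconclusive = no clear call, values can overlap the other calls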;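 note: cells exposed to compound for four days before flow analysis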
# SENP1 inh – SENP1 (human) catalytic domain inhibition | inhibition, % at 10 µM | actives 0.21% (n = 360,000) | AID 624204 | recombinant SENP1 catalytic domain, CyPet-SUMO1-YPet FRET cleavage | Q9P0U3;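 active = inhibition at least 30% at 10 µM, raw YFP signal under a set limit, fluorescence ratio 0.5 to 1.5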;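 note: 0% = enzyme with DMSO and 100% = no enzyme wells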
#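 Test system: human SENP1 catalytic domain; medium: Tris pH 8 buffer plus EDTA, NaCl, BME, BSA, NP40, catalase; incubation: 50 min reaction at room temperature; technique: FRET, CFP and YFP emission; controls: no-enzyme low control and enzyme-plus-DMSO high control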
# NRP1-CendR mod – NRP-1/CendR interaction modulation. O14786. FAM-RPARPAR peptide binding to NRP-1, fluorescence polarization. inhibition, % at 25 µM. actives 0.85% (n = 360,000);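 active = inhibition or corrected inhibition above about 18%, plus a signal ratio from 0.5 to 1.5, limit read from the data, passing the limit was not always enough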
# DAGLB inh – diacylglycerol lipase beta (human) inhibition; HEK293T DAGLB membrane lysate, EnzChek fluorogenic substrate; AID 504411; Q8NCG7; inhibition, % at 5.17 µM; actives 0.059% (n = 340,000); in the data active = inhibition above about 34%;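 note: 0% = enzyme with vehicle and 100% = wells lacking enzyme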
# The depositor's hits bear a star; i = inactive; ? = inconclusive; . = no result given; + = active, no number; ! = repeats disagree. Most compounds without a hit are left out; they make up all but 2.4% or so of the library.
SMILES,MT1-MMP act inh,MIN6 prolif,Myeloid diff MLP,SENP1 inh,NRP1-CendR mod,DAGLB inh
Cc1ccc(NC(=O)CCNC(=O)c2ccc([N+](=O)[O-])cc2)cc1S(=O)(=O)N(C)C,9,-3,i,1,39*,-1
COc1ccccc1OCCNC(=O)CNC(=O)c1ccc2c(c1)OCO2,10,5,i,-1,-1,0
O=C1C=C(NCCc2cc(Br)c(O)c(Br)c2)C(=O)c2ncccc21,-9,.,.,4,42*,6
Cc1cc(C)c(S(C)(=O)=O)c(Sc2ccc(Cl)cc2)n1,4,-3,i,2,2,-3
COc1ccc(CC(=O)OCC(=O)NC2CC2)cc1,0,-1,i,3,24*,-1
COc1c2c(nc3occc13)C(CC=C(C)C)(OC)C(O)CC2 (stereo unspecified),3,0,i,-1,12,3
C/C(=N\OC(=O)c1ccccc1F)c1nccs1,4,1,i,1,-8,-3
COc1cc2oc(=O)ccc2cc1[C@@H](O)[C@@H]1OC(C)(C)OC1(C)C,-4,0,i,1,27*,-3
Cc1ccccc1OCc1nnc(SC(C)C(=O)O)n1-c1ccccc1 (stereo unspecified),-1,.,i,2,6,-7
COc1cc(CN(CC2CCCO2)C(=O)c2cccs2)cc(OC)c1OC (stereo unspecified),-2,0,i,2,26*,-2
CCOC(=O)[C@]12CCCC=C1N(Cc1ccccc1)C(=O)[C@H](CC(=O)NCc1cccc(C(F)(F)F)c1)C2,4,.,i,3,10,.
CCOc1ccc(C=NNc2ccc(S(=O)(=O)Nc3ccccc3C(=O)O)cc2[N+](=O)[O-])cc1,18,-6,i,6,-9,18
Cc1ccnc(NS(=O)(=O)c2ccc(NC(=O)CSc3nc(-c4ccccc4)cc(=O)[nH]3)cc2)n1,-2,1,i,-7,-31,3
Cc1ccc(C(=O)CN(CCCC(N)=O)C(=O)c2ccncc2)cc1,3,3,i,1,8,0
COc1ccc(Cl)cc1S(=O)(=O)N1CCN(c2ccc(F)cc2)CC1,5,-4,i,0,29*,-4
CCC1=C(OC(=O)N(CC)CC)N2C(=O)OC(=NCC(=O)OC)[C@]2(C)[C@H]2C1=CC[C@H]1C(=O)N(CC)C(=O)[C@H]12,-1,-5,i,8,35*,0
Nc1nc2ncc(CNc3ccc(C(=O)N[C@@H](CCC(=O)O)C(=O)O)cc3)nc2c(=O)[nH]1,-3,-1,i,-45,-18,-3
COC(=O)[C@@H]1C[C@@]2(O)[C@H](O)[C@H](O)[C@H](O)C[C@H]2N1Cc1ccc(C(F)(F)F)cc1,-1,0,i,-3,27*,-1
Cc1cc(NC(=O)c2ccc3sc([C@@H]4O[C@H](CO)[C@H](O)[C@H](O)[C@H]4O)nc3c2)n(C)n1,6,.,i,3,12,.
O=C(Nc1nnc(-c2ccco2)o1)c1ccc([N+](=O)[O-])s1,-2,-4,+,-19,-30,7
CC#CCN(Cc1ccco1)C(=O)C1CCC(=O)N(CCc2cccc(F)c2)C1 (stereo unspecified),-2,.,i,-2,-6,1
Cc1cc(C)c2[nH]c(C)c(CN3CCCCCC3)c(=O)c2c1,-6,-4,+,-5,5,2
CC1(C)CC(=O)C2=C(C1)OC1=C(C(=O)CC(C)(C)C1)C2(C)C,.,4,.,.,.,.
O=C1C(=Cc2cccc(O)c2O)SC(=S)N1CCCN1CCOCC1,2,.,+,0,21,8
O=C(NCc1cc2ccccc2[nH]1)C1CCC(=O)N(CC2CCCCC2)C1 (stereo unspecified),-1,.,i,-99,-32,0
CC1(C)OC2CC(=O)OCC23C1CC(=O)C1(C)C3CCC2(C)C(c3ccoc3)OC(=O)C3OC321 (stereo unspecified),-1,.,i,2,7,.
CCOC(=O)C1=C(O)c2ccccc2C(=O)/C1=C\c1ccc(CC)cc1,-42,.,+,-10,-2,1

# From PubChem
